# Assay outcomes (PubChem)
# Kir21 block = inhibitors of mouse Kir2.1 inward-rectifier potassium channel; Inward rectifier potassium channel 2 (Mus musculus), P35561; HEK293-Kir2.1, FluxOR thallium flux fluorescence; stronger effect = lower value; B-score at 10 µM; hit rate 0.85% among 310,000; AID 1672, 2009;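 active means fluorescence ratio B-score at or below minus 3 SD of library scores, with starting-brightness B-score within 2 SD, cut at about -4.2 in these data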;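 further: channel flux triggered by added potassium and thallium sulfate stimulus; B-score of peak minus minimum fluorescence over baseline after thallium stimulus; more negative B-score means stronger Kir2.1 block with less thallium influx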
# MrgX1 allo act = positive allosteric modulators of MrgX1, primary screen, HEK293 cells, Fluo-4 calcium flux. Mas-related G-protein coupled receptor member X1 (Homo sapiens), Q96LB2. FDSS; stronger effect = higher value. B-score at 10 µM. hit rate 0.63% among 310,000. AID 588675, 2011;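 active means plate-corrected calcium response at least 3 library SD above typical, normal starting fluorescence, not activating the receptor alone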;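 further: compound read alongside a low EC10 to EC30 dose of BAM8-22 agonist; peak minus trough fluorescence over baseline measured at the second addition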
# Target sequence (Q96LB2 whole entry, looked up): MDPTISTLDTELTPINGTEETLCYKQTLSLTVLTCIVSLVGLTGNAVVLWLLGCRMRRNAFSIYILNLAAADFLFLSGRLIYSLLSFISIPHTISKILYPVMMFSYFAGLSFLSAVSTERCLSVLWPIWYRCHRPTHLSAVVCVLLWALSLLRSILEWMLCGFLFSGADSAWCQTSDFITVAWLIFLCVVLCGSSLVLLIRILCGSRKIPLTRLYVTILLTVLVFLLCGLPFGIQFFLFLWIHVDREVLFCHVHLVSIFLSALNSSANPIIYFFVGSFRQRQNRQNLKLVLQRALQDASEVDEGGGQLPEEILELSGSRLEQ
# RGS4 act = RGS4 potentiators or activators, primary screen, cell-based, HEK293 M3R inducible RGS4, calcium flux | carbachol calcium flux Fluo4; stronger effect = lower value | B-score at 10 µM | hit rate 0.92% among 310,000 | AID 463111, 2010;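 active means B-score of the integrated calcium signal more than 4 SD below the library mean, with starting fluorescence not abnormally high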;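 further: negative B-score means reduced calcium response which marks RGS4 activation or potentiation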
#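 Test system: HEK293 cells with stable M3R and inducible RGS4; also added: carbachol at ECmax as muscarinic agonist stimulus; schedule: dye loading 30 min 37 °C, buffer rest 30 min RT; technique: kinetic calcium fluorescence imaging with Fluo4-AM dye, 2 µM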
# MrgX1 ag = agonists of human MrgX1 receptor, primary screen, HEK293 cells, Fluo-4 calcium flux; Mas-related G-protein coupled receptor member X1 (Homo sapiens), Q96LB2; Fluo-4 calcium fluorescence, agonist mode; stronger effect = higher value; B-score at 10 µM; hit rate 0.44% among 310,000;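 active means calcium response B-score plate-corrected fluorescence ratio at least 3 library SD, with starting fluorescence B-score inside 5 SD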
#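 System: HEK293 cells stably expressing human MrgX1 receptor; Dosing: test compound in the initial addition of three; Schedule: overnight plating, then 30 min 37 °C plus 30 min room-temperature dye loading; Detection: kinetic calcium dye fluorescence, Fluo-4 NW; Controls: per-plate positive and negative controls for Z′ factor.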
# RGS4 inh = RGS4 inhibitors, primary screen, cell-based, HEK293 M3R inducible RGS4, calcium flux; Regulator of G-protein signaling 4 (Homo sapiens), P49798; Fluo-4 calcium flux; stronger effect = higher value; triggered by carbachol at its EC20; B-score at 10 µM; hit rate 0.45% among 310,000; AID 463165, 2010;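 active means B-score, a plate-corrected calcium signal, over three deviations above library mean, with baseline fluorescence within five deviations of library mean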;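 further: RGS4 expression induced by doxycycline in cells with stable M3 receptor; B-score is computed from the integrated fluorescence ratio over baseline after carbachol; higher B-score means a larger calcium signal and so more RGS4 inhibition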
# Target sequence (P49798 whole entry, looked up): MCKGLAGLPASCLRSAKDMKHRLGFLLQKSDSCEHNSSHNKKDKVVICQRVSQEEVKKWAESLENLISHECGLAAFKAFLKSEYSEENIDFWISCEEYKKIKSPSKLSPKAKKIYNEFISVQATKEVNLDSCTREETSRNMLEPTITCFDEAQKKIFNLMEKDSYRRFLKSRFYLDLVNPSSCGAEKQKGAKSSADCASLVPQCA
# MrgX1 antagonist = antagonists of human MrgX1 receptor, primary screen, HEK293 cells, Fluo-4 calcium flux | BAM8-22 antagonism; stronger effect = lower value | Mas-related G-protein coupled receptor member X1 (Homo sapiens), Q96LB2 | AID 588676, 2011 | B-score at 10 µM | hit rate 1.3% among 310,000;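 active means calcium-response B-score plate-corrected more than 3 library SD below zero, starting fluorescence within 5 deviations, no agonist response on first addition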;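 further: peak minus trough fluorescence over baseline after final BAM8-22 challenge near maximal dose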
# Numbers without * were called inactive; i = inactive; . = no result given. Hits are enriched below; roughly 4.1% of the tested compounds scored in any of these assays.
SMILES,Kir21 block,MrgX1 allo act,RGS4 act,MrgX1 ag,RGS4 inh,MrgX1 antagonist
O=C(NCc1cccnc1)c1ccccc1-c1nc(-c2ccccc2)no1,0.23,i,i,i,i,i
O=C1C=CC(=O)N1c1cccc(-c2ccccc2)c1,-0.68,i,-9.5*,i,i,i
CC(C)N1CCC2(CC1)C(C#N)=C(N)NC(S)=C2C#N,0.34,i,i,i,i,i
COc1cc(OC)cc(C(=O)N2CCN(C(=O)c3cccnc3)CC2)c1,0.22,i,i,i,i,i
CC(Cc1cccs1)NC(=O)CCCn1nnnc1CN1CCOCC1 (stereo unspecified),-0.46,i,i,i,i,i
CCCCCCCCCC[n+]1cccc2c3ccccc3ccc21,-9.1*,.,-10*,.,i,.
COC(=O)c1ccccc1SC(CC(=O)c1ccccc1)c1ccc(F)cc1 (stereo unspecified),0.71,i,-7.1*,i,i,i
CCOC(=O)c1csc(N)n1,0.97,i,i,i,i,i
Cc1ccccc1C(=O)NCCNC(=O)c1ccccn1,-0.53,i,i,i,i,i
COCc1cc(=O)[nH]c(/N=C(\N)Nc2ccc(C)cc2)n1,0.06,i,i,i,i,i
COc1ccccc1CNC(=O)c1ccccc1OCc1ccc(F)cc1,-6.5*,i,i,i,i,i
COC(=O)C1CCN(C(=O)c2ccc(NC(C)=O)cc2)CC1,-1.3,i,i,i,i,i
COc1ccc(/C=C/C(=O)c2ccc(C(=O)/C=C/c3ccc(OC)c(OC)c3)cc2)cc1OC,0.01,.,i,.,i,.
CC12CCC(C/C1=N/NC(=O)Nc1ccccc1)C2(C)C (stereo unspecified),0.33,13*,i,i,i,i
CC1CCN(c2ccccc2NC(=O)c2cc3ccccc3o2)CC1,-1.2,i,-7.4*,i,i,i
O=C(Nc1cccc([N+](=O)[O-])c1)c1cc2ccccc2cc1O,0.19,i,i,i,i,-4.8*
CCOc1cc2[nH]c(=O)n(CCCC(=O)N(C)Cc3ccccc3)c(=O)c2cc1OCC,-0.5,7.9*,i,i,i,i
Cc1cc2ncn(-c3ncccc3[N+](=O)[O-])c2cc1C,2.8,i,i,27*,i,i
COC(=O)CN1C(=O)C2(C(C#N)=C(N)Oc3ccccc32)C2=C1CC(C)(C)CC2=O (stereo unspecified),0.6,i,i,i,i,i
COc1cc2c(cc1NC(=O)C(C)Sc1ccc(C)cc1)oc1ccccc12 (stereo unspecified),-0.02,i,-7*,i,i,i
COc1ccc(-c2nnc(-c3ccc(C)cc3)o2)cc1,-0.69,i,i,i,i,i
CCn1cc(C(=O)N2CCCC(N3CCN(c4cccc(C(F)(F)F)c4)CC3)C2)cn1 (stereo unspecified),-0.14,i,i,i,i,i
Oc1cccc2c(NC(=S)Nc3ccc(SC(F)F)cc3)cccc12,0.3,i,i,i,i,-5.3*
c1ccc(CNc2ncnc3sc4c(c23)CCC4)nc1,1.1,i,i,i,i,i
COc1ccc(Cc2noc(CN(C)CC(O)c3ccccc3)n2)cc1OC (stereo unspecified),0.67,i,i,i,i,-5.2*
SMILES,Kir21 block,MrgX1 allo act,RGS4 act,MrgX1 ag,RGS4 inh,MrgX1 antagonist
CCOC(=O)c1oc2ccccc2c1CSc1nnc(-c2ccco2)o1,-0.53,i,i,i,i,i
N#C/C(=C/c1ccc(F)cc1)S(=O)(=O)c1ccccc1,-0.98,i,i,i,i,i
CN(NC(=O)c1ccc(Cl)cc1Cl)C1=NS(=O)(=O)c2ccccc21,-0.36,i,i,i,i,-6.3*
O=c1c(Cl)c(N2CCOCC2)cnn1-c1nc2ccccc2[nH]1,1.2,i,i,i,i,-7.1*
O=C(CSc1ccc(-c2ccncc2)nn1)N1CCCCC1,1.2,i,i,i,i,i
CCOc1ccc(C(=O)Nc2cc(-c3nc4ccccc4[nH]3)ccc2C)cc1[N+](=O)[O-],-0.16,i,-7.1*,i,i,i
CC(=O)c1cn(-c2ccc(Cl)cc2)c(=O)[nH]c1=O,0.75,i,i,i,i,i
CCOc1ccc(NC(=O)C2CCCN(C(=O)NCc3ccccc3)C2)cc1 (stereo unspecified),-0.42,i,i,i,i,i
COc1ccc(NC(=O)/C=C/C(=O)O)c([N+](=O)[O-])c1,1.1,13*,i,i,i,i
COC(=O)c1cc2occc2n1Cc1nc(-c2ccc(Cl)cc2)oc1C,0.15,i,-7.2*,i,i,i
Cc1ccc(/C(O)=C2/C(=O)C(=O)N(Cc3cccnc3)C2c2ccccn2)cc1 (stereo unspecified),-0.04,i,i,i,i,i
COC(=O)c1c(NC(=S)Nc2ccc(F)cc2[N+](=O)[O-])sc2c1CCCCC2,-0.23,8.9*,i,i,i,i
CCCCN(C(=O)c1ccc2c(c1)OCCO2)c1c(N)n(CCCC)c(=O)[nH]c1=O,-0.31,i,i,i,i,i
CCC1CCCCN1C(=O)c1nn2cccnc2c1Cl (stereo unspecified),-1.4,i,i,i,i,i
OC(CN1CCNCC1)Cn1ccc2ccccc21 (stereo unspecified),-0.4,i,i,i,i,i
Cc1ccc(S(=O)(=O)CC#CCOC(=O)c2ccc([N+](=O)[O-])cc2)cc1,0.05,i,i,43*,i,i
COc1ccc(C2NC(=O)NC(O)(C(F)(F)F)C2C(=O)c2ccc(C)cc2)cc1 (stereo unspecified),-0.28,i,-7.6*,i,i,i
O=C(NNC(=S)NC(=O)c1ccccc1[N+](=O)[O-])c1ccccc1[N+](=O)[O-],1.7,i,i,i,i,i
O=C(Nc1nc(SCc2ccc(F)cc2)ns1)c1ccco1,-0.36,i,i,i,8.2*,i
O=C(Nc1ccc(OC(F)(F)F)cc1)Oc1ccccc1N1CCOCC1,-0.37,i,i,i,i,i
Cc1ccc(NC(=O)C(C)OC(=O)Cc2c[nH]c3ccccc23)cc1 (stereo unspecified),-6.6*,i,i,i,i,i
